In brackets after ≈: the same amount, converted by molar mass. Activity calls are given as the source filed them. The rule behind the calls is not given here.
How the values were obtained:
[1] = target: T1, Glucose-dependent insulinotropic receptor (Homo sapiens) (UniProt Q8TDV5); experiment: Agonist activity at GPR119 (unknown origin) assessed as increase in cAMP level at 10 uM by cAMP HTRF assay relative to oleoylethanolamide; format: functional
T1 sequence (whole entry): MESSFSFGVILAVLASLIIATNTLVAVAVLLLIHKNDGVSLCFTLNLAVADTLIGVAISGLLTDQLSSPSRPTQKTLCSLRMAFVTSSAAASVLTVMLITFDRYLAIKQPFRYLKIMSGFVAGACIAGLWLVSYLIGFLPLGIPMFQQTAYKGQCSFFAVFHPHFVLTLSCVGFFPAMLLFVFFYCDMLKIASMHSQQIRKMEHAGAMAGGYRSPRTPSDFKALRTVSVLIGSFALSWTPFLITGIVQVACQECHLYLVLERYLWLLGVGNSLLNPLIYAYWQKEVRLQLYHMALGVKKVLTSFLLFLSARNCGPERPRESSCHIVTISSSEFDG
Summary of the method: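 Cell-based GPR119 agonism at a single 10 μM concentration. Response is expressed as percent of the maximal efficacy of the reference agonist oleoylethanolamide (OEA). Values are means.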

[2] = target: T2, Glucose-dependent insulinotropic receptor (Homo sapiens, UniProt Q8TDV5); experiment: Agonist activity at GPR119 (unknown origin) assessed as increase in cAMP level by cAMP HTRF assay; format: functional
T2 sequence (Q8TDV5 whole entry): T1 sequence (whole entry)
Summary of the method: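 Cell-based GPR119 agonist assay with a top test concentration of 10 μM. EC50 values are reported as means.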

[3] = system: Mus musculus; experiment: Hypoglycemic activity in C57BL/6 mouse assessed as reduction in blood glucose AUC at 100 mg/kg, po measured after 2 hrs by glucose challenge by OGTT relative to control; format: functional; parameters: scale not given: the % may be the effect or the level left
Summary of the method: (§1)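 Normal male C57BL/6J mice received vehicle or compound at 20, 50 or 100 mg/kg, then a glucose challenge of 2 g/kg (10 ml/kg). Blood glucose was followed over 0–120 min and AUC0–120 min calculated. Mean ± SD, n=6, versus vehicle group.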

[4] = system: Mus musculus; experiment: Hypoglycemic activity in C57BL/6 mouse assessed as reduction in blood glucose AUC at 20 and 50 mg/kg, po measured immediately by glucose challenge by OGTT relative to control; format: functional; parameters: scale not given: the % may be the effect or the level left; summary of the method: as §1
[5] = system: Mus musculus; experiment: Hypoglycemic activity in C57BL/6 mouse assessed as reduction in blood glucose AUC at 20 and 50 mg/kg, po measured after 2 hrs by glucose challenge by OGTT relative to control; format: functional; parameters: scale not given: the % may be the effect or the level left; summary of the method: as §1
[6] = system: Mus musculus; experiment: Hypoglycemic activity in C57BL/6 mouse […] model assessed as reduction in blood glucose AUC at 20 mg/kg, po administered for 28 days and measured after 2 hrs on day 28 by glucose challenge by OGTT relative to control; format: functional; parameters: scale not given: the % may be the effect or the level left
Summary of the method: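 Diet-induced obese mice were dosed with 20 mg/kg repeatedly for 28 days. On day 28 an OGTT (2 g/kg glucose) was run with blood glucose tracked over 0–120 min and AUC0–120 min derived. Fasting glucose was also taken at day 28. Mean ± SD, n=6, versus vehicle.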

[7] = Toxicity in C57BL/6 mouse […] model assessed as reduction in food intake at 20 mg/kg, po observed for 4 weeks; format: organism-based; conditions: in vivo, 672 h
Summary of the method: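 Diet-induced obese mice were treated at 20 mg/kg for 4 weeks, and average food intake was recorded over the treatment period. Mean ± SD, n=6, compared with vehicle.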

[8] = system: Mus musculus; experiment: Antidiabetic activity in C57BL/6 mouse […] model assessed as reduction in body weight gain at 20 mg/kg, po administered for 4 weeks and measured on day 28; format: functional, organism-based
Summary of the method: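 Diet-induced obese mice were given 20 mg/kg for 4 weeks, with body weight recorded through day 28. Mean ± SD, n=6, versus vehicle group.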

[9] = Solubility of compound; format: physicochemical
Summary of the method: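 Aqueous solubility (logS and mg/ml) was calculated in silico, not measured experimentally.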

SMILES	Emax [1] [%]	EC50 [2] [nM]	also measured
CC(C)(C)OC(=O)N1CC=C(c2nc(COc3ccc(C(C)(C)C)cc3C(C)(C)C)cs2)CC1	1.7		
CC(C)(C)OC(=O)N1CC=C(c2nc(CNc3ccc(-n4cnnn4)cc3)cs2)CC1	35.5		
CC(C)(C)OC(=O)N1CC=C(c2nc(COc3ccc(C4CCCCC4)cc3)cs2)CC1	19.7		
CC(C)(C)OC(=O)N1CC=C(c2nc(CNc3cc(C(F)(F)F)cc(C(F)(F)F)c3)cs2)CC1	-2.16		
CCc1cnc(N2CC=C(c3nc(COc4ccc(-n5cnnn5)cc4)cs3)CC2)nc1	110	4.9	Activity [3]: 35.05%; Activity [4]: 20.11%; Activity [5]: 26.77%; Activity [6]: 34.8%; Activity [7]: Non-Toxic; Activity [8]: Active; solubility [9]: 56 µg/mL (≈ 125 µM)
CCc1ccc(N2CC=C(c3nc(COc4ccc(-n5cnnn5)cc4F)cs3)CC2)nc1	89.6		
COc1ccc(NCc2csc(C3=CCN(C(=O)OC(C)(C)C)CC3)n2)c(OC)c1	-7.44		
CC(C)(C)OC(=O)N1CC=C(c2nc(COc3ccc(-n4cnnn4)cc3Cl)cs2)CC1	94.4	107	
CC(C)(C)OC(=O)N1CC=C(c2nc(COc3ccc(Cl)cc3)cs2)CC1	-7.34		
CC(C)(C)OC(=O)N1CC=C(c2nc(COc3ccc(-n4cnnn4)cc3F)cs2)CC1	105	108	
COc1ccc(NCc2csc(C3=CCN(C(=O)OC(C)(C)C)CC3)n2)cc1OC	-6.25		
CCc1cnc(N2CC=C(c3nc(COc4ccc(S(C)(=O)=O)cc4)cs3)CC2)nc1	105	70.5	
CC(C)(C)OC(=O)N1CC=C(c2nc(CNc3ccc(Cl)c(I)c3)cs2)CC1	5.25		
CC(C)(C)OC(=O)N1CC=C(c2nc(COc3ccc(-n4cnnn4)cc3)cs2)CC1	95.4	113	
CC(C)(C)OC(=O)N1CC=C(c2nc(COc3ccc4c(c3)OCO4)cs2)CC1	11.5		
CCc1ccc(N2CC=C(c3nc(COc4ccc(S(C)(=O)=O)cc4)cs3)CC2)nc1	71.5		

SMILES	Emax [1] [%]	EC50 [2] [nM]	also measured
CC(C)(C)OC(=O)N1CC=C(c2nc(COc3cccc(-n4cnnn4)c3)cs2)CC1	-2.17		
CCc1cnc(N2CC=C(c3nc(COc4ccc(-n5cnnn5)cc4Cl)cs3)CC2)nc1	109	10.2	Activity [3]: 12.11%
CC(C)(C)OC(=O)N1CC=C(c2nc(CNc3ccc(S(C)(=O)=O)cc3)cs2)CC1	26		
CCc1cnc(N2CC=C(c3nc(COc4ccc(-n5cnnn5)cc4F)cs3)CC2)nc1	115	8.8	Activity [3]: 26.81%; Activity [4]: 1.2%; Activity [5]: 14.16%
CC(C)(C)OC(=O)N1CC=C(c2nc(COc3ccc(S(C)(=O)=O)cc3)cs2)CC1	78	678	
CCc1cnc(N2CCC(c3nc(COc4ccc(-n5cnnn5)cc4)cs3)CC2)nc1 [MBX-2982]	113	3.9	Activity [3]: 29.22%; Activity [4]: 18.47%; Activity [5]: 26.72%; Activity [6]: 23.61%; Activity [7]: Non-Toxic; Activity [8]: Active; solubility [9]: 37 µg/mL (≈ 82.5 µM)
CCCC(=O)c1ccc(OCc2csc(C3=CCN(C(=O)OC(C)(C)C)CC3)n2)cc1	62.5		
COc1ccc(-n2cnnn2)cc1OCc1csc(C2=CCN(C(=O)OC(C)(C)C)CC2)n1	8.4		
COc1ccc(C(C)=O)cc1OCc1csc(C2=CCN(C(=O)OC(C)(C)C)CC2)n1	-5.65		
CCc1ccc(N2CC=C(c3nc(COc4ccc(-n5cnnn5)cc4Cl)cs3)CC2)nc1	72.7		
CCc1ccc(N2CC=C(c3nc(COc4ccc(-n5cnnn5)cc4)cs3)CC2)nc1	78.5		
COC(=O)c1sccc1NCc1csc(C2=CCN(C(=O)OC(C)(C)C)CC2)n1	13		
COc1ccc(OCc2csc(C3=CCN(C(=O)OC(C)(C)C)CC3)n2)cc1OC	10.7		
CC(C)(C)OC(=O)N1CC=C(c2nc(COc3ccc(OC(F)(F)F)cc3)cs2)CC1	7.04		
COc1ccc(Br)cc1OCc1csc(C2=CCN(C(=O)OC(C)(C)C)CC2)n1	-14.2		
CCCCCCCC/C=C\CCCCCCCC(=O)NCCO [OLEOYLETHANOLAMIDE]		930	
